Measured values reported in ChEMBL document CHEMBL3608281, “Synthesis and biological evaluation of novel 3,9-substituted β-carboline derivatives as anticancer agents” (Bioorg Med Chem Lett, 2015).
Calls of active or inactive are those of the source. The calls are words filed in the database; no cut-off is given here.

Key:
HL-60 [1] = assay: Cytotoxicity against human HL60 cells incubated for 48 hrs by MTT assay; type: functional, cell-based; conditions: HL-60, 48 h
Procedure, shortened: (§1)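 Human tumour lines (HL-60 leukemia, Hep3B liver, H460 lung, A498 renal, COLO205 colon, 2774 and SK-OV-3 ovarian) and normal Detroit 551 skin fibroblasts were exposed to a range of concentrations for 48 h. IC50 is the concentration giving 50% proliferation inhibition, as the mean of three independent determinations.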

[2] = Cytotoxicity against human Hep3B cells incubated for 48 hrs by MTT assay; type: functional, cell-based, Hep 3B2; procedure, shortened: as §1
[3] = Cytotoxicity against human H460 cells incubated for 48 hrs by MTT assay; type: functional, cell-based; conditions: NCI-H460, 48 h; procedure, shortened: as §1
A498 = assay: Cytotoxicity against human A498 cells incubated for 48 hrs by MTT assay; type: functional, cell-based; conditions: A498, 48 h
COLO 205 = assay: Cytotoxicity against human COLO205 cells incubated for 48 hrs by MTT assay; type: functional, cell-based; conditions: COLO 205, 48 h; procedure, shortened: as §1
[4] = Cytotoxicity against human 2774 cells incubated for 48 hrs by MTT assay; type: functional, cell-based; procedure, shortened: as §1
SK-OV-3 = assay: Cytotoxicity against human SKOV3 cells incubated for 48 hrs by MTT assay; type: functional, cell-based; conditions: SK-OV-3, 48 h; procedure, shortened: as §1
Detroit 551 = assay: Cytotoxicity against human Detroit 551 cells incubated for 48 hrs by MTT assay; type: cell-based; conditions: Detroit 551, 48 h; procedure, shortened: as §1
MCF7 = assay: Cytotoxicity against human MCF7 cells; type: functional, cell-based
HL-60 [5] = assay: Induction of cell morphology changes in human HL60 cells assessed as induction of nuclear shrinkage at 5 uM incubated for 24 hrs by a phase-contrast microscopy; type: functional, cell-based
Procedure, shortened: (§2)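 HL-60 cells were treated at 1, 5 and 10 μM for 24 h and 48 h and examined microscopically for nuclear shrinkage and apoptotic bodies.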

HL-60 [6] = assay: Induction of cell morphology changes in human HL60 cells assessed as induction of appearance apoptotic bodies at 5 uM incubated for 24 hrs by a phase-contrast microscopy; type: functional, cell-based; procedure, shortened: as §2
HL-60 [7] = assay: Induction of cell cycle arrest in human HL60 cells assessed as accumulation at subG1 phase at 1 uM incubated for 48 hrs by propidium iodide staining based flow cytometry (reference value: 2.5%); type: functional
HL-60 [8] = assay: Induction of cell cycle arrest in human HL60 cells assessed as accumulation at G0/G1 phase at 1 uM incubated for 48 hrs by propidium iodide staining based flow cytometry (reference value: 39.51%); type: functional
HL-60 [9] = assay: Induction of cell cycle arrest in human HL60 cells assessed as accumulation at S phase at 1 uM incubated for 48 hrs by propidium iodide staining based flow cytometry (reference value: 43.72%); type: functional
HL-60 [10] = assay: Induction of cell cycle arrest in human HL60 cells assessed as accumulation at G2/M phase at 1 uM incubated for 48 hrs by propidium iodide staining based flow cytometry (reference value: 16.77%); type: functional
HL-60 [11] = assay: Induction of cell cycle arrest in human HL60 cells assessed as accumulation at subG1 phase at 5 uM incubated for 48 hrs by propidium iodide staining based flow cytometry (reference value: 2.5%); type: functional
HL-60 [12] = assay: Induction of cell cycle arrest in human HL60 cells assessed as accumulation at G0/G1 phase at 5 uM incubated for 48 hrs by propidium iodide staining based flow cytometry (reference value: 39.51%); type: functional
HL-60 [13] = assay: Induction of cell cycle arrest in human HL60 cells assessed as accumulation at S phase at 5 uM incubated for 48 hrs by propidium iodide staining based flow cytometry (reference value: 43.72%); type: functional
HL-60 [14] = assay: Induction of cell cycle arrest in human HL60 cells assessed as accumulation at G2/M phase at 5 uM incubated for 48 hrs by propidium iodide staining based flow cytometry (reference value: 16.77%); type: functional
HL-60 [15] = assay: Induction of cell cycle arrest in human HL60 cells assessed as accumulation at subG1 phase at 10 uM incubated for 48 hrs by propidium iodide staining based flow cytometry (reference value: 2.5%); type: functional
HL-60 [16] = assay: Induction of cell cycle arrest in human HL60 cells assessed as accumulation at G0/G1 phase at 10 uM incubated for 48 hrs by propidium iodide staining based flow cytometry (reference value: 39.51%); type: functional
HL-60 [17] = assay: Induction of cell cycle arrest in human HL60 cells assessed as accumulation at S phase at 10 uM incubated for 48 hrs by propidium iodide staining based flow cytometry (reference value: 43.72%); type: functional
HL-60 [18] = assay: Induction of cell cycle arrest in human HL60 cells assessed as accumulation at G2/M phase at 10 uM incubated for 48 hrs by propidium iodide staining based flow cytometry (reference value: 16.77%); type: functional
HL-60 [19] = assay: Induction of cell cycle arrest in human HL60 cells assessed as accumulation at subG1 phase incubated for 48 hrs by propidium iodide staining based flow cytometry; type: functional
HL-60 [20] = assay: Induction of apoptosis in human HL60 cells assessed as early apoptotic cells level at 5 uM incubated for 24 hrs by annexin V/propidium iodide staining based flow cytometry (reference value: 0%); type: functional
HL-60 [21] = assay: Induction of apoptosis in human HL60 cells assessed as late apoptotic cells level at 5 uM incubated for 24 hrs by annexin V/propidium iodide staining based flow cytometry (reference value: 0.4%); type: functional
HL-60 [22] = assay: Induction of apoptosis in human HL60 cells assessed as early apoptotic cells level at 5 uM incubated for 48 hrs by annexin V/propidium iodide staining based flow cytometry (reference value: 0%); type: functional
HL-60 [23] = assay: Induction of apoptosis in human HL60 cells assessed as late apoptotic cells level at 5 uM incubated for 48 hrs by annexin V/propidium iodide staining based flow cytometry (reference value: 0.4%); type: functional
HL-60 [24] = assay: Induction of apoptosis in human HL60 cells assessed as upregulation of caspase-3 protein expression at 5 uM incubated for 24 hrs and 48 hrs by Western blotting method; type: functional, cell-based
Procedure, shortened: (§3)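 HL-60 cells were exposed to 5 μM for 24 and 48 h. Lysates were immunoblotted for Fas, DR4, DR5, FasL, TRAIL, Bax, Bcl-2, caspase-9, caspase-3 and PARP (cleavage), with β-actin as loading control.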

HL-60 [25] = assay: Induction of apoptosis in human HL60 cells assessed as upregulation of caspase-9 protein expression at 5 uM incubated for 24 hrs and 48 hrs by Western blotting method; type: functional, cell-based; procedure, shortened: as §3
HL-60 [26] = assay: Induction of apoptosis in human HL60 cells assessed as induction of PARP cleavage at 5 uM incubated for 24 hrs and 48 hrs by Western blotting method; type: functional, cell-based; procedure, shortened: as §3
HL-60 [27] = assay: Induction of apoptosis in human HL60 cells assessed as induction of AIF protein release into cytosol at 5 uM incubated for 24 hrs and 48 hrs by Western blotting method; type: functional, cell-based
HL-60 [28] = assay: Induction of apoptosis in human HL60 cells assessed as induction of endonuclease-G protein release into cytosol at 5 uM incubated for 24 hrs and 48 hrs by Western blotting method; type: functional, cell-based
HL-60 [29] = assay: Induction of apoptosis in human HL60 cells assessed as induction of Apaf-1 protein release into cytosol at 5 uM incubated for 24 hrs and 48 hrs by Western blotting method; type: functional, cell-based
HL-60 [30] = assay: Induction of apoptosis in human HL60 cells assessed as induction of cytochrome-c protein release into cytosol at 5 uM incubated for 24 hrs and 48 hrs by Western blotting method; type: functional, cell-based
HL-60 [31] = assay: Induction of apoptosis in human HL60 cells assessed as reduction in Bcl-2 protein level at 5 uM incubated for 24 hrs and 48 hrs by Western blotting method; type: functional, cell-based; procedure, shortened: as §3
HL-60 [32] = assay: Induction of apoptosis in human HL60 cells assessed as increase in Bax protein level at 5 uM incubated for 24 hrs and 48 hrs by Western blotting method; type: functional, cell-based; procedure, shortened: as §3
HL-60 [33] = assay: Increase in Fas protein expression in human HL60 cells at 5 uM incubated for 24 hrs and 48 hrs by Western blotting method; type: functional, cell-based; procedure, shortened: as §3
HL-60 [34] = assay: Increase in DR4 protein expression in human HL60 cells at 5 uM incubated for 24 hrs and 48 hrs by Western blotting method; type: functional, cell-based; procedure, shortened: as §3
HL-60 [35] = assay: Increase in DR5 protein expression in human HL60 cells at 5 uM incubated for 24 hrs and 48 hrs by Western blotting method; type: functional, cell-based; procedure, shortened: as §3
HL-60 [36] = assay: Increase in FasL protein expression in human HL60 cells at 5 uM incubated for 24 hrs and 48 hrs by Western blotting method; type: functional, cell-based; procedure, shortened: as §3
HL-60 [37] = assay: Increase in TRAIL protein expression in human HL60 cells at 5 uM incubated for 24 hrs and 48 hrs by Western blotting method; type: functional, cell-based; procedure, shortened: as §3

SMILES: CCOC(=O)c1cc2c(cn1)[nH]c1ccccc12
- IC50 (HL-60 [1]): > 100 µM
- IC50 [2]: > 100 µM
- IC50 [3]: > 100 µM
- IC50 (A498): > 100 µM
- IC50 (COLO 205): > 100 µM
- IC50 [4]: > 100 µM
- IC50 (SK-OV-3): > 100 µM
- IC50 (Detroit 551): > 100 µM

SMILES: CCOC(=O)c1cc2c3ccccc3n(Cc3ccc(OC)cc3)c2cn1
- IC50 (HL-60 [1]): 39 µM
- IC50 [2]: 50 µM
- IC50 [3]: 50 µM
- IC50 (A498): 38.5 µM
- IC50 (COLO 205): 36.9 µM
- IC50 [4]: > 100 µM
- IC50 (SK-OV-3): > 100 µM
- IC50 (Detroit 551): 50 µM

SMILES: CCOC(=O)c1cc2c3ccccc3n(Cc3ccccn3)c2cn1
- IC50 (HL-60 [1]): > 100 µM
- IC50 [2]: > 100 µM
- IC50 [3]: > 100 µM
- IC50 (A498): 46.3 µM
- IC50 (COLO 205): 38.7 µM
- IC50 (Detroit 551): > 100 µM

SMILES: CCOC(=O)c1cc2c3ccccc3n(Cc3ccc(F)cc3)c2cn1
- IC50 (HL-60 [1]): > 100 µM
- IC50 [2]: > 100 µM
- IC50 [3]: > 100 µM
- IC50 (A498): 50.4 µM
- IC50 (COLO 205): > 100 µM
- IC50 [4]: > 100 µM
- IC50 (SK-OV-3): > 100 µM
- IC50 (Detroit 551): > 100 µM

SMILES: CCOC(=O)c1cc2c3ccccc3n(Cc3ccc(Cl)cc3)c2cn1
- IC50 (HL-60 [1]): > 100 µM
- IC50 [2]: > 100 µM
- IC50 [3]: > 100 µM
- IC50 (A498): > 100 µM
- IC50 (COLO 205): > 100 µM
- IC50 [4]: 16.4 µM
- IC50 (SK-OV-3): 2.9 µM
- IC50 (Detroit 551): > 100 µM

SMILES: OCc1ccc2c(c1)c1ccccc1n2Cc1ccc(Cl)nc1
- IC50 (MCF7): 20 µM

SMILES: CCOC(=O)c1cc2c3ccccc3n(Cc3ccncc3)c2cn1
- IC50 (A498): > 100 µM
- IC50 (COLO 205): > 100 µM
- IC50 [4]: > 100 µM
- IC50 (SK-OV-3): > 100 µM

SMILES: O=C(O)C1Cc2c([nH]c3ccccc23)CN1 (stereo not given)
- IC50 [3]: > 50 µM
- IC50 (A498): > 50 µM
- IC50 (COLO 205): > 50 µM

SMILES: CCOC(=O)c1cc2c3ccccc3n(Cc3cc(OC)c(OC)c(OC)c3)c2cn1
- IC50 (HL-60 [1]): 21.9 µM
- IC50 [2]: > 100 µM
- IC50 [3]: > 100 µM
- IC50 (A498): > 100 µM
- IC50 (COLO 205): > 100 µM
- IC50 [4]: > 100 µM
- IC50 (SK-OV-3): > 100 µM
- IC50 (Detroit 551): > 100 µM

SMILES: COc1ccccc1Cn1c2ccccc2c2cc(C(=O)O)ncc21
- IC50 (HL-60 [1]): 4 µM
- IC50 [2]: 6.7 µM
- IC50 [3]: 8 µM
- IC50 (A498): 7.5 µM
- IC50 (COLO 205): 32.5 µM
- IC50 [4]: 12.6 µM
- IC50 (SK-OV-3): 21.4 µM
- IC50 (Detroit 551): > 100 µM
- Activity (HL-60 [5]): Active
- Activity (HL-60 [6]): Active
- Activity (HL-60 [7]): 9.83%
- Activity (HL-60 [8]): 34.67%
- Activity (HL-60 [9]): 49.22%
- Activity (HL-60 [10]): 16.11%
- Activity (HL-60 [11]): 14.55%
- Activity (HL-60 [12]): 37.39%
- Activity (HL-60 [13]): 50.19%
- Activity (HL-60 [14]): 12.42%
- Activity (HL-60 [15]): 17.79%
- Activity (HL-60 [16]): 55.62%
- Activity (HL-60 [17]): 39.4%
- Activity (HL-60 [18]): 4.98%
- Activity (HL-60 [19]): Dose-dependent effect
- Activity (HL-60 [20]): 37.9%
- Activity (HL-60 [21]): 27.9%
- Activity (HL-60 [22]): 46.6%
- Activity (HL-60 [23]): 38.6%
- Activity (HL-60 [24]): Active
- Activity (HL-60 [25]): Active
- Activity (HL-60 [26]): Active
- Activity (HL-60 [27]): Active
- Activity (HL-60 [28]): Active
- Activity (HL-60 [29]): Active
- Activity (HL-60 [30]): Active
- Activity (HL-60 [31]): Active
- Activity (HL-60 [32]): Active
- Activity (HL-60 [33]): inactive
- Activity (HL-60 [34]): inactive
- Activity (HL-60 [35]): inactive
- Activity (HL-60 [36]): inactive
- Activity (HL-60 [37]): inactive
